In brackets after ≈: the same amount, converted by molar mass.
Columns and labels:
[1] = tested on: Mycolicibacterium smegmatis; assay: Anti-tubercular activity against Mycobacterium smegmatis MC2 155 ATCC 700084 after 3 days by microdilution method; type: functional; conditions: MC2 155 ATCC 700084, 72 h
Summary of the method: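 M. smegmatis mc2155 grown in MB7H9 + 10% OADC at 37 °C with shaking to OD600 0.8. Inoculum set to 0.5 McFarland, diluted 1:100, and mixed 1:1 with two-fold serial dilutions in MB7H9. Plates incubated 3 days at 37 °C with growth and sterility controls. MIC taken as the lowest concentration with no visible growth.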

[2] = Cytotoxicity against human MDM assessed as cell viability after 3 days by Alamar blue dye-based fluorocytometric analysis relative to control; conditions: 72 h
[3] = tested on: Mycobacterium tuberculosis; assay: Antibacterial activity against Mycobacterium tuberculosis H37Rv ATCC 27294T assessed as isoniazid MIC at 0.25 ug/ml after 7 days by microdilution checkerboard assay; type: functional; conditions: 168 h
Summary of the method: (§1)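 Two-dimensional checkerboard in H37Rv at 10^5 CFU/ml in MB7H9/OADC. Partner drug (amikacin, EtBr, isoniazid, ofloxacin or rifampin) two-fold serially diluted across columns 3-11. Test compound two-fold serially diluted down rows 2-6. Plates incubated 7 days at 37 °C, then MTT added overnight. […] Run in triplicate.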

[4] = tested on: Mycobacterium tuberculosis; assay: Antibacterial activity against Mycobacterium tuberculosis H37Rv ATCC 27294T assessed as isoniazid MIC at 0.12 ug/ml after 7 days by microdilution checkerboard assay; type: functional; conditions: 168 h; summary of the method: as §1
[5] = tested on: Mycobacterium tuberculosis; assay: Antibacterial activity against Mycobacterium tuberculosis H37Rv ATCC 27294T assessed as ethidium bromide MIC at 0.12 ug/ml after 7 days by microdilution checkerboard assay; type: functional; conditions: 168 h; summary of the method: as §1
[6] = tested on: Mycobacterium tuberculosis; assay: Antibacterial activity against Mycobacterium tuberculosis H37Rv ATCC 27294T assessed as ethidium bromide MIC at 0.25 ug/ml after 7 days by microdilution checkerboard assay; type: functional; conditions: 168 h; summary of the method: as §1
[7] = tested on: Mycobacterium tuberculosis; assay: Antibacterial activity against Mycobacterium tuberculosis H37Rv ATCC 27294T assessed as ethidium bromide MIC at 0.5 ug/ml after 7 days by microdilution checkerboard assay; type: functional; conditions: 168 h; summary of the method: as §1
[8] = tested on: Mycobacterium tuberculosis; assay: Antibacterial activity against Mycobacterium tuberculosis H37Rv ATCC 27294T assessed as ethidium bromide MIC at 1 ug/ml after 7 days by microdilution checkerboard assay; type: functional; conditions: 168 h; summary of the method: as §1
[9] = tested on: Mycobacterium tuberculosis; assay: Antibacterial activity against Mycobacterium tuberculosis H37Rv ATCC 27294T assessed as ethidium bromide MIC at 2 ug/ml after 7 days by microdilution checkerboard assay; type: functional; conditions: 168 h; summary of the method: as §1
[10] = tested on: Mycobacterium tuberculosis; assay: Antibacterial activity against Mycobacterium tuberculosis H37Rv ATCC 27294T assessed as ethidium bromide MIC at 4 ug/ml after 7 days by microdilution checkerboard assay; type: functional; conditions: 168 h; summary of the method: as §1
[11] = tested on: Mycobacterium tuberculosis; assay: Antibacterial activity against Mycobacterium tuberculosis H37Rv ATCC 27294T assessed as ethidium bromide MIC at 8 ug/ml after 7 days by microdilution checkerboard assay; type: functional; conditions: 168 h; summary of the method: as §1
[12] = tested on: Mycobacterium tuberculosis; assay: Antibacterial activity against Mycobacterium tuberculosis H37Rv ATCC 27294T assessed as ofloxacin MIC at 0.12 ug/ml after 7 days by microdilution checkerboard assay; type: functional; conditions: 168 h; summary of the method: as §1
[13] = tested on: Mycobacterium tuberculosis; assay: Antibacterial activity against Mycobacterium tuberculosis H37Rv ATCC 27294T assessed as ofloxacin MIC at 0.25 ug/ml after 7 days by microdilution checkerboard assay; type: functional; conditions: 168 h; summary of the method: as §1
[14] = tested on: Mycobacterium tuberculosis; assay: Antibacterial activity against Mycobacterium tuberculosis H37Rv ATCC 27294T assessed as ofloxacin MIC at 0.5 ug/ml after 7 days by microdilution checkerboard assay; type: functional; conditions: 168 h; summary of the method: as §1
[15] = tested on: Mycobacterium tuberculosis; assay: Antibacterial activity against Mycobacterium tuberculosis H37Rv ATCC 27294T assessed as ofloxacin MIC at 1 ug/ml after 7 days by microdilution checkerboard assay; type: functional; conditions: 168 h; summary of the method: as §1
[16] = tested on: Mycobacterium tuberculosis; assay: Antibacterial activity against Mycobacterium tuberculosis H37Rv ATCC 27294T assessed as ofloxacin MIC at 2 ug/ml after 7 days by microdilution checkerboard assay; type: functional; conditions: 168 h; summary of the method: as §1
[17] = tested on: Mycobacterium tuberculosis; assay: Antibacterial activity against Mycobacterium tuberculosis H37Rv ATCC 27294T assessed as ofloxacin MIC at 4 ug/ml after 7 days by microdilution checkerboard assay; type: functional; conditions: 168 h; summary of the method: as §1
[18] = tested on: Mycobacterium tuberculosis; assay: Antibacterial activity against Mycobacterium tuberculosis H37Rv ATCC 27294T assessed as ofloxacin MIC at 8 ug/ml after 7 days by microdilution checkerboard assay; type: functional; conditions: 168 h; summary of the method: as §1
[19] = tested on: Mycobacterium tuberculosis; assay: Antibacterial activity against Mycobacterium tuberculosis H37Rv ATCC 27294T assessed as amikacin MIC at 0.12 ug/ml after 7 days by microdilution checkerboard assay; type: functional; conditions: 168 h; summary of the method: as §1
[20] = tested on: Mycobacterium tuberculosis; assay: Antibacterial activity against Mycobacterium tuberculosis H37Rv ATCC 27294T assessed as amikacin MIC at 0.25 ug/ml after 7 days by microdilution checkerboard assay; type: functional; conditions: 168 h; summary of the method: as §1
[21] = tested on: Mycobacterium tuberculosis; assay: Antibacterial activity against Mycobacterium tuberculosis H37Rv ATCC 27294T assessed as amikacin MIC at 0.5 ug/ml after 7 days by microdilution checkerboard assay; type: functional; conditions: 168 h; summary of the method: as §1
[22] = tested on: Mycobacterium tuberculosis; assay: Antibacterial activity against Mycobacterium tuberculosis H37Rv ATCC 27294T assessed as amikacin MIC at 1 ug/ml after 7 days by microdilution checkerboard assay; type: functional; conditions: 168 h; summary of the method: as §1
[23] = tested on: Mycobacterium tuberculosis; assay: Antibacterial activity against Mycobacterium tuberculosis H37Rv ATCC 27294T assessed as amikacin MIC at 2 ug/ml after 7 days by microdilution checkerboard assay; type: functional; conditions: 168 h; summary of the method: as §1
[24] = tested on: Mycobacterium tuberculosis; assay: Antibacterial activity against Mycobacterium tuberculosis H37Rv ATCC 27294T assessed as amikacin MIC at 4 ug/ml after 7 days by microdilution checkerboard assay; type: functional; conditions: 168 h; summary of the method: as §1
[25] = tested on: Mycobacterium tuberculosis; assay: Anti-tubercular activity against Mycobacterium tuberculosis H37Rv ATCC 27294T after 7 days by mircodilution method; type: functional; conditions: 168 h
Summary of the method: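 H37Rv grown static in MB7H9 + 10% OADC at 37 °C to OD600 0.8, then diluted to about 10^5 cells/ml. Mixed 1:1 with two-fold serial dilutions in MB7H9/OADC and incubated 7 days at 37 °C. MTT added to final 2.5% and plates incubated overnight. MIC is the lowest concentration with no colour change. Run in triplicate.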

[26] = tested on: Mycobacterium tuberculosis; assay: Antibacterial activity against Mycobacterium tuberculosis H37Rv ATCC 27294T assessed as isoniazid MIC at 8 ug/ml after 7 days by microdilution checkerboard assay; type: functional; conditions: 168 h; summary of the method: as §1
[27] = tested on: Mycobacterium tuberculosis; assay: Antibacterial activity against Mycobacterium tuberculosis H37Rv ATCC 27294T assessed as isoniazid MIC at 4 ug/ml after 7 days by microdilution checkerboard; type: functional; conditions: 168 h; summary of the method: as §1
[28] = tested on: Mycobacterium tuberculosis; assay: Antibacterial activity against Mycobacterium tuberculosis H37Rv ATCC 27294T assessed as isoniazid MIC at 2 ug/ml after 7 days by microdilution checkerboard assay; type: functional; conditions: 168 h; summary of the method: as §1
[29] = tested on: Mycobacterium tuberculosis; assay: Antibacterial activity against Mycobacterium tuberculosis H37Rv ATCC 27294T assessed as isoniazid MIC at 1 ug/ml after 7 days by microdilution checkerboard assay; type: functional; conditions: 168 h; summary of the method: as §1
[30] = tested on: Mycobacterium tuberculosis; assay: Antibacterial activity against Mycobacterium tuberculosis H37Rv ATCC 27294T assessed as isoniazid MIC at 0.5 ug/ml after 7 days by microdilution checkerboard assay; type: functional; conditions: 168 h; summary of the method: as §1
[31] = tested on: Mycobacterium tuberculosis; assay: Antibacterial activity against Mycobacterium tuberculosis H37Rv ATCC 27294T assessed as amikacin MIC at 8 ug/ml after 7 days by microdilution checkerboard assay; type: functional; conditions: 168 h; summary of the method: as §1
[32] = tested on: Mycobacterium tuberculosis; assay: Antibacterial activity against Mycobacterium tuberculosis H37Rv ATCC 27294T assessed as rifampin MIC at 0.12 ug/ml after 7 days by microdilution checkerboard assay; type: functional; conditions: 168 h; summary of the method: as §1
[33] = tested on: Mycobacterium tuberculosis; assay: Antibacterial activity against Mycobacterium tuberculosis H37Rv ATCC 27294T assessed as rifampin MIC at 0.25 ug/ml after 7 days by microdilution checkerboard assay; type: functional; conditions: 168 h; summary of the method: as §1
[34] = tested on: Mycobacterium tuberculosis; assay: Antibacterial activity against Mycobacterium tuberculosis H37Rv ATCC 27294T assessed as rifampin MIC at 0.5 ug/ml after 7 days by microdilution checkerboard assay; type: functional; conditions: 168 h
Summary of the method: (§2)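 M. tuberculosis H37Rv grown in MB7H9 + 10% OADC at 37 °C to OD600 0.8; plates inoculated at 10^5 CFU/ml. Rifampicin two-fold serially diluted across columns, test compound two-fold diluted down rows (two-dimensional checkerboard). Sealed, 37 °C for seven days, then MTT added and incubated overnight. MIC read as no colour change. Triplicate.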

[35] = tested on: Mycobacterium tuberculosis; assay: Antibacterial activity against Mycobacterium tuberculosis H37Rv ATCC 27294T assessed as rifampin MIC at 1 ug/ml after 7 days by microdilution checkerboard assay; type: functional; conditions: 168 h; summary of the method: as §2
[36] = tested on: Mycobacterium tuberculosis; assay: Antibacterial activity against Mycobacterium tuberculosis H37Rv ATCC 27294T assessed as rifampin MIC at 2 ug/ml after 7 days by microdilution checkerboard assay; type: functional; conditions: 168 h; summary of the method: as §2
[37] = tested on: Mycobacterium tuberculosis; assay: Antibacterial activity against Mycobacterium tuberculosis H37Rv ATCC 27294T assessed as rifampin MIC at 4 ug/ml after 7 days by microdilution checkerboard assay; type: functional; conditions: 168 h; summary of the method: as §2
[38] = tested on: Mycobacterium tuberculosis; assay: Antibacterial activity against Mycobacterium tuberculosis H37Rv ATCC 27294T assessed as rifampin MIC at 8 ug/ml after 7 days by microdilution checkerboard assay; type: functional; conditions: 168 h; summary of the method: as §2

CSc1ccc2c(c1)N(CCC1CCCCN1C)c1ccccc1S2 (stereo not drawn) [THIORIDAZINE]
MIC [1]: 31 µg/mL (≈ 83.7 µM) | IC50 [2]: 5.5 µg/mL (≈ 14.8 µM) | MIC [3]: 0.1 µg/mL | MIC [4]: 0.1 µg/mL | MIC [5]: 12.5 µg/mL | MIC [6]: 12.5 µg/mL | MIC [7]: 6.25 µg/mL | MIC [8]: 6.25 µg/mL | MIC [9]: 3.12 µg/mL | MIC [10]: 1.56 µg/mL | MIC [11]: 0.195 µg/mL | MIC [12]: 2 µg/mL | MIC [13]: 2 µg/mL | MIC [14]: 1 µg/mL | MIC [15]: 1 µg/mL | MIC [16]: 1 µg/mL | MIC [17]: 1 µg/mL | MIC [18]: 0.0312 µg/mL | MIC [19]: 1 µg/mL | MIC [20]: 1 µg/mL | MIC [21]: 1 µg/mL | MIC [22]: 1 µg/mL | MIC [23]: 1 µg/mL | MIC [24]: 0.25 µg/mL | MIC [25]: 16 µg/mL (≈ 43.2 µM) | MIC [26]: 1.56 ng/mL | MIC [27]: 0.0125 µg/mL | MIC [28]: 0.1 µg/mL | MIC [29]: 0.1 µg/mL | MIC [30]: 0.1 µg/mL | MIC [31]: 0.0312 µg/mL | MIC [32]: 1 µg/mL | MIC [33]: 0.5 µg/mL | MIC [34]: 0.5 µg/mL | MIC [35]: 0.5 µg/mL | MIC [36]: 0.5 µg/mL | MIC [37]: 0.5 µg/mL | MIC [38]: 0.0156 µg/mL
